Screening results (PubChem BioAssay)
A selection: hits, their analogues and other compounds. The true share with any hit is near 1.6%.
SIAE inh: blocks human sialic acid acetylesterase. inhibition, % at 9.66 µM. actives 0.69% (n = 370,000). AID 1053197. SIAE FP-Rh probe binding, fluorescence polarization. Q9HAT2;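 active = inhibition above a cutoff: mean of compounds within the control limits plus 3 SD of those, cut at about 17% in these data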;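 also: 0% = plate median of compound wells and 100% = probe without SIAE protein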
DAGLB inh: blocks human DAGLB lipase activity | inhibition, % at 5.17 µM | HEK293T DAGLB membrane lysate, EnzChek fluorogenic substrate | actives 0.059% (n = 340,000); in the data active = inhibition above about 34%;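 also: 0% = enzyme with vehicle and 100% = wells lacking enzyme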
Target sequence (Q8NCG7 whole entry, looked up): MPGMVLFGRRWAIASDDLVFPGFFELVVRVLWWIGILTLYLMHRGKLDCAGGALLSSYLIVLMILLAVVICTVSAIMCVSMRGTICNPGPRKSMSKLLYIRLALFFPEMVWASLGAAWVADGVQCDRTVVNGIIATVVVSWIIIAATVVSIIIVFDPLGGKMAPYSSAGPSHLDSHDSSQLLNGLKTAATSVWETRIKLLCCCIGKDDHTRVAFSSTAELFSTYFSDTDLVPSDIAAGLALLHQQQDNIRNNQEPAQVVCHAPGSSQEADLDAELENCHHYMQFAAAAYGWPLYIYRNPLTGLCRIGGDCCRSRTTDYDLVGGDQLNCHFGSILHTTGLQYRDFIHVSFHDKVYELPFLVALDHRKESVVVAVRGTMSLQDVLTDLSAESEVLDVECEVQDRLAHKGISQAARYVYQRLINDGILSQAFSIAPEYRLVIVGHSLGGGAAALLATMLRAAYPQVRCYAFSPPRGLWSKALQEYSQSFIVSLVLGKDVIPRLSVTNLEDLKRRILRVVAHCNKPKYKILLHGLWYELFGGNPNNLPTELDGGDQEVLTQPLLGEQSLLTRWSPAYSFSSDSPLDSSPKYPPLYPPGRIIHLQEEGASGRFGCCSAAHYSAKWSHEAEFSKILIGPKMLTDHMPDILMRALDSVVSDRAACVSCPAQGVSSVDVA
HTRA1 inhibitor: HTRA1 (human) protease inhibition; Q92743; recombinant HTRA1, FP-rhodamine activity-based probe, fluorescence polarization; inhibition, % at 5.96 µM; actives 0.5% (n = 340,000); AID 504803; in the data active = inhibition above about 36%;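 also: 0% = enzyme with DMSO and 100% = wells lacking enzyme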
mABHD4 FP: inhibits mouse alpha/beta hydrolase domain 4. Q8VD66. purified mABHD4, FP-Rh probe fluorescence polarization. inhibition, % at 8.92 µM. actives 0.54% (n = 370,000);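 active = inhibition exceeding the mean over every tested compound plus 3 SD, cut at about 30% in these data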;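 also: 0% = plate median of compound wells and 100% = S159A mutant with DMSO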
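Assay system: Wild-type mouse ABHD4 protein | Medium: HEPES pH 7.0 buffer, 150 mM NaCl, 0.01% Pluronic F-127 | Incubation: Enzyme–compound pre-incubation 45 min, then probe 60 min, both 25 °C | Technique: Fluorescence polarization with parallel and perpendicular emission, 525/598 nm | Evaluation: % inhibition of FP-Rh probe binding versus controls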
TCR CD3 inh: human TCR-CD3 binding inhibition. TAMRA-labeled TCR probe fluorescence, biochemical. inhibition, % at 9.4 µM. actives 0.37% (n = 360,000). AID 651800; in the data active = inhibition above about 19%;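 also: recombinant mutant TCR 2C K166C tagged with TAMRA read by polarization; 0% = receptor in buffer alone and 100% = receptor with positive control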
SIAE confirm: human SIAE inhibition, confirmation. shares compounds with SIAE inh. SIAE FP-Rh activity-based probe, fluorescence polarization. inhibition, % at 9.66 µM. actives 13% (n = 2,300). AID 1117263;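 active = mean inhibition of the replicates above the hit cutoff set in the primary screen, cut at about 17% in these data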;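 also: 0% = SIAE with DMSO and probe and 100% = probe without SIAE; inhibitors lower polarization as more probe stays unbound to SIAE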
* marks the source's active call; other numbers are inactive results; . = no result shown.

SMILES	SIAE inh	DAGLB inh	HTRA1 inhibitor	mABHD4 FP	TCR CD3 inh	SIAE confirm
Nc1ncnc2c1ncn2[C@@H]1O[C@H](C(=O)NCCc2ccc(F)cc2)[C@@H](O)[C@H]1O	23*	.	.	-1	4	22*
CN(C)c1cccc(NC(=O)NC2(C)CCS(=O)(=O)C2)c1 (stereo not drawn)	4	-1	5	-5	-8	.
COc1ccc(C(=O)NCc2nnc(SCC(=O)Nc3cc(OC)ccc3OC)o2)cc1	-2	-1	-6	1	10	.
C[C@@H]1C=CCCO[C@]12C(=O)N(CC1CC1)c1ccccc12	3	.	.	7	4	.
COC(=O)[C@]12C[C@H](CC(=O)NCCCCc3ccccc3)C(=O)N(CCc3ccc(OC)c(OC)c3)C1=C[C@H](COCc1ccccc1)O[C@@H]2C	-2	.	.	-6	.	.
COc1ccc(CNc2ccc3c(c2)ncn3C)cc1OC	18*	1	1	5	1	6
Nc1cc(Cl)nc(N/N=C/c2ccc([N+](=O)[O-])cc2)n1	7	1	-5	4	7	.
CNC(=S)N/N=C/c1cn(CCOc2cccc(OC)c2)c2ccccc12	22*	4	4	2	5	7
COc1ccc(O)c(C=Nc2cc(NC(C)=O)c(Cl)cc2Cl)c1	18*	2	-1	-5	-7	1
Nn1c(SCC(=O)Nc2ccc(S(=O)(=O)N3CCCC3)cc2)nnc1C(F)(F)F	17*	-2	-2	-3	-4	-6
COc1ccc(-c2ccc(/C=C(\NC(=O)c3ccccc3)C(=O)N3CCOCC3)o2)cc1	17*	5	4	9	-8	-1
COCc1cc(CN2CCCC2)c(O)c2ncccc12	4	5	18	10	3	.
CCOC(=O)c1c(/N=C/C2=C(O)CCCC2=O)sc(C)c1C	18*	-1	-4	-13	-2	2
Cc1ccc(N(C)C(=O)c2ccc(CNc3c(N4CCC(C)CC4)c(=O)c3=O)cc2)cc1	20*	0	2	8	-6	2
S=C(Nc1ccc(I)cc1)OC1CCC12CCC(c1ccccc1)CC2 (stereo not drawn)	-6	.	.	-19	.	.
O=[N+]([O-])c1ccc(N2CCSCC2)cc1	-7	-4	5	0	1	.
Clc1ccc(/C=N/Nc2ncnc3ccccc23)cc1Cl	27*	-1	2	-2	3	-23
COc1ccc(S[C@]2(C(=O)N3CCOCC3)CC(=O)N[C@@H]2c2ccc(OC)cc2)cc1	-1	.	.	5	.	.
O=C(Nc1ccccc1)Nc1nc2ncccn2c1-c1ccc(C(F)(F)F)cc1	-5	.	.	19	.	.
CCn1cc(C(=O)O)c(=O)c2cnc(N3CCN(C(=S)NC(=O)c4ccc(F)c(F)c4)CC3)nc21	6	-3	2	-5	-3	.
COc1cc(/C=N\NC(=O)c2ccc(-c3ccccc3)cc2)cc(OC)c1OC(C)=O	23*	-3	-19	2	1	2
Cc1ccc(Nc2nc(N/N=C/c3c[nH]c4ccccc34)nc(N3CCOCC3)n2)cc1	28*	1	25	11	-5	9
COc1ccc(C(=O)NCCn2ccc3ccccc32)cc1OC	22*	-2	-6	2	-1	0
CCCCCCCCN1CCS(=O)(=O)N(Cc2ccccc2)C(C(=O)OC)C1 (stereo not drawn)	-1	.	.	-2	.	.
COc1cc(C=NN=c2sc3ccccc3n2C)ccc1OCCO	-2	.	.	3	1	.
SMILES	SIAE inh	DAGLB inh	HTRA1 inhibitor	mABHD4 FP	TCR CD3 inh	SIAE confirm
O=C(CSc1nc2ccccc2o1)N1N=C(c2cccs2)CC1c1ccc(F)cc1 (stereo not drawn)	20*	-1	-2	-6	3	-5
CC(C1=CCCCC1)c1cnn(C)c1 (stereo not drawn)	1	.	.	-2	.	.
CCCn1c(=N)n(CC(=O)c2ccco2)c2ccccc21	2	2	0	9	-2	.
CN(C)c1ccc(/C=[N+](\[O-])C2N(c3ccccc3)C(=S)SC2(C)C)cc1 (stereo not drawn)	26*	0	0	-3	-1	2
COc1ccc(-n2nc3ccc(N)cc3n2)cc1Cl	72*	-1	0	-19	3	0
Cc1cccc2c(N=O)c(O)[nH]c12	46*	-2	35	5	6	42*
O=C(NC1CCCC1)[C@@H]1CCCN1C(=O)[C@@H](NC(=O)N1CCOCC1)C1CCCCC1	-6	.	.	4	0	.
CN(Cc1ccc2c(c1)CCCN2C)C(=O)[C@H]1O[C@@H](n2cnc3c(N)ncnc32)[C@H](O)[C@@H]1O	59*	.	.	4	12	47*
Cc1ccccc1C(=O)N(C)[C@H]1C[C@H]2c3[nH]c4c(-c5ccccc5)cccc4c3CCN2C(=O)[C@H]1[C@H](C)O	-4	.	.	-11	-4	.
O=C(NCCCN1CCOCC1)c1sc2cc(Cl)ccc2c1Cl	21*	-2	3	0	2	2
NC(=O)[C@@H]1CCCN1C(=O)[C@@H](Cc1ccccc1)NC(=O)[C@H]1O[C@@H](n2ccc(=O)[nH]c2=O)[C@H](O)[C@@H]1O	49*	.	.	-2	6	41*
CCOC(=O)Cc1nc(N2CCN(C(=O)C3CCCO3)CC2)c2c(C)c(C(=O)OCC)sc2n1 (stereo not drawn)	-2	.	.	1	.	.
COc1ccc(-c2[nH]c(-c3ccc4c(c3)OCO4)nc2-c2ccccc2)cc1	21*	2	18	15	0	4
CCN(CC)CCOc1ccc2c(c1)C(=NO)c1cc(OCCN(CC)CC)ccc1-2	2	0	-1	-4	-2	.
CCCCNC(=O)/C=C1\Sc2ccccc2NC1=O	0	-1	1	-3	-2	.
Cc1ccc([N+](=O)[O-])cc1NC(=O)C1CCCC1	5	-1	2	-6	6	.
C[C@@H]1CN(C(=O)OC(C)(C)C)CCN1c1ccc(N2CC[C@H](O)C2)c(C#N)c1	1	.	.	4	-4	.
COc1ccc(CN[C@@H]2CC[C@@]34CCCN3C(=O)CCC[C@H]4C2)cc1OC	3	.	.	1	.	.
CCOc1cc(N2CCOCC2)c(OCC)cc1NC(=O)CN1C(=O)NC(C)(c2ccc(OC)cc2)C1=O (stereo not drawn)	18*	0	5	-3	-2	3
O=C(Nc1nncs1)c1c(F)c(F)c(F)c(F)c1F	20*	1	-6	6	0	1
COc1ccc(OC)c([N+](=O)[O-])c1C(N)=O	33*	1	2	2	4	2
COC(=O)c1cccc(NC(=O)Nc2ccc(Cl)cc2)c1	19*	.	.	-18	6	-1
O=S(=O)(Nc1ncccn1)c1ccc(NC(=S)Nc2ccc(Cl)cc2)cc1	-2	2	1	-3	3	.
